Calls of active or inactive are those of the source. No cut-off for these calls is given here.
How the values were obtained:
[1] = system: Mycobacterium tuberculosis; assay: […] antimycobacterial activity against Mycobacterium tuberculosis H37Rv ATCC 27294 infected in human MONO-MAC-6 cells assessed as reduction in colony forming unit at 250 uM for 6 days by colony counting based analysis; format: functional, organism-based; conditions: time 6.0 day
In short: (§1)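 MonoMac6 monolayers infected with H37Rv, then treated with compound at 125 or 250 µM for 3 days. Treatment repeated with fresh compound solution for another 3 days. Intracellular bacteria quantified as CFU against untreated infected cells.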

[2] = Stability of the compound in Sula's semisynthetic medium containing 10% DMSO assessed as 2-hydroxyacetyl-tuftsin derivative formation at pH 6.5 at 2 mg/ml after 4 weeks at 37 degree C by reverse phase HPLC analysis
In short: (§2)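 Conjugate incubated in Sula semisynthetic medium (pH 6.5) at 37 °C for 4 weeks. Decomposition to free salicylanilide and 2-hydroxyacetyl-tuftsin derivative followed by analytical RP-HPLC and mass spectrometry.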

[3] = system: Mycobacteroides abscessus; assay: Antimycobacterial activity against Mycobacterium abscessus ATCC 19977 assessed as reduction in colony forming unit after 7 days by serial dilution method; format: functional, organism-based; conditions: time 7.0 day
In short: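 MIC determined in Sula semisynthetic medium, pH 6.5, 1 week incubation. Growth inhibition confirmed by plating on Löwenstein-Jensen solid medium and counting CFU. Bacteria inoculated without drug served as growth control.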

[4] = Stability of the compound in Sula's semisynthetic medium containing 10% DMSO assessed as free salicylanilide formation at pH 6.5 at 2 mg/ml after 4 weeks at 37 degree C by reverse phase HPLC analysis; in short: as §2
[5] = system: Mycobacterium tuberculosis; assay: […] antimycobacterial activity against Mycobacterium tuberculosis H37Rv ATCC 27294 infected in human MONO-MAC-6 cells assessed as reduction in colony forming unit at 125 uM for 6 days by colony counting based analysis; format: functional, organism-based; conditions: time 6.0 day; in short: as §1
[6] = system: Mycobacterium tuberculosis; assay: Antimycobacterial activity against Mycobacterium tuberculosis H37Rv ATCC 27294 assessed as reduction in colony forming unit after 28 days by serial dilution method; format: functional, organism-based; conditions: time 28.0 day
In short: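 After the 4-week MIC incubation in Sula semisynthetic medium (pH 6.5), growth inhibition confirmed by plating on Löwenstein-Jensen solid medium and counting colony forming units.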

## C/C(=N\OCC(=O)NCC(=O)N[C@@H](Cc1ccccc1)C(=O)N[C@@H](CC(C)C)C(=O)NCC(=O)N[C@H](C(=O)N[C@@H](CCCCN)C(=O)N1CCC[C@@H]1C(=O)N[C@H](CCCCN)C(=O)NCC(=O)N[C@@H](C(=O)N[C@H](CCCCN)C(=O)N1CCC[C@H]1C(=O)N[C@H](CCCCN)C(=O)NCC(=O)N[C@@H](C(=O)N[C@@H](CCCCN)C(=O)N1CCC[C@@H]1C(=O)N[C@H](CCCCN)C(=O)NCC(=O)N[C@@H](C(=O)N[C@H](CCCCN)C(=O)N1CCC[C@H]1C(=O)N[C@H](CCCCN)C(=O)NCC(N)=O)[C@H](C)O)[C@H](C)O)[C@H](C)O)[C@@H](C)O)c1ccc(NC(=O)c2cc(Br)ccc2O)cc1
[1]
  Activity: Active
[2]
  Stability: Stable
[3]
  Activity: Active
[4]
  Stability: Stable
[5]
  Activity: inactive
[6]
  Activity: Active
